This is a sample that favours compounds with a hit; in the whole collection about 1.2% have one here.
PfG6PD inh – PfG6PD (Plasmodium falciparum) enzyme inhibition; PfGluPho enzyme, NADPH resazurin-diaphorase fluorescence; inhibition, % at 20 µM; 0.78% of 350,000 active;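 active = inhibition reaching at least a set limit at 20 µM in the primary screen, cut at about 59% in these data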;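 also: 0% = DMSO wells with substrate and 100% = DMSO wells lacking glucose-6-phosphate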
G6PDH counter – L. mesenteroides G6PDH inhibition counter-screen | 0.12% of 200,000 active | inhibition, % at 5 µM | Purified L. mesenteroides G6PDH, diaphorase/resazurin coupled fluorescence, 45 min; in the data active = inhibition above about 50%
HKDC1 inhibitor – HKDC1 (human) hexokinase inhibition; Q2TB90; recombinant HKDC1, G6PDH/diaphorase resazurin coupled fluorescence; inhibition, % at 20 µM; 0.16% of 340,000 active;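 active = inhibition above about 35% when tested at 20 µM, limit read from the data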;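 also: plate controls were DMSO wells with enzyme for no effect and DMSO wells lacking enzyme for full effect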
Target sequence (Q2TB90 whole entry, looked up): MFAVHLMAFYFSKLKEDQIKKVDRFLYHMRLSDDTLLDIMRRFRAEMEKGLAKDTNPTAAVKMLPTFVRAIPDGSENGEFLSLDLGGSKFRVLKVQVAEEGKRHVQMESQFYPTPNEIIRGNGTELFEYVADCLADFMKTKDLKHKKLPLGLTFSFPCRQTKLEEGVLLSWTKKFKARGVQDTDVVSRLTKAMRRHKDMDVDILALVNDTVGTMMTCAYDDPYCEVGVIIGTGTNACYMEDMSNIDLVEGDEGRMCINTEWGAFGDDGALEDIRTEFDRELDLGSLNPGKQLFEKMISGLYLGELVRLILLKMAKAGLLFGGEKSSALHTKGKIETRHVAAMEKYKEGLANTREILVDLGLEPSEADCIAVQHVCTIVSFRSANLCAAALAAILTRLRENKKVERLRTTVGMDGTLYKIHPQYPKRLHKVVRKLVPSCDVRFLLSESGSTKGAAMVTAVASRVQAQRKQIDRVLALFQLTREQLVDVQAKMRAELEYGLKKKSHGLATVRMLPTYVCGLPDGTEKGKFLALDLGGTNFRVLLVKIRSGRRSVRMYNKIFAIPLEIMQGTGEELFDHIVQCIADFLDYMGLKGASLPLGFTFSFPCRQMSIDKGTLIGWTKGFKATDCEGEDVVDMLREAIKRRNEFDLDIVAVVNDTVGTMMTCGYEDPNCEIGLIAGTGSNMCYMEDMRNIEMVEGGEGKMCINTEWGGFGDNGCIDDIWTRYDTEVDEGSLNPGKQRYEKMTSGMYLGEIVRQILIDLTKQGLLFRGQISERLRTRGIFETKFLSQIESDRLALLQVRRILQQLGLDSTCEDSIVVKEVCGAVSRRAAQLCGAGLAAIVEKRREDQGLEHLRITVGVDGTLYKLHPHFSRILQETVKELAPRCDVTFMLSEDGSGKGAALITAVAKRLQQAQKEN
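Test system: recombinant HKDC1 (HK5) hexokinase enzyme, produced in-house; Amount: enzyme 5 µg/mL final; Buffer or medium: Tris pH 8.0 buffer with MgCl2, Tween-20, BSA, BME; Reagent: glucose and ATP substrates; Doses: 20 µM test compound, 1% DMSO; Incubation: 90 min reaction incubation at room temperature, dark; Detection: resorufin fluorescence at 613 nm.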
TbHK1 inh – T. brucei hexokinase 1 inhibition | recombinant TbHK1, G6PDH-coupled NADH A340 | inhibition, % at 10 µM | 0.11% of 220,000 active;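 active = inhibition of 50% or more in the single-dose primary screen; inactive = inhibition below 50%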
Diaphorase inh – counter-screen for diaphorase-based assays: diaphorase inhibitors and chemical oxidizers | diaphorase resazurin-to-resorufin fluorescence, NADH, 16 min; bacterial (C. kluyveri) enzyme, not human | 0.69% of 190,000 active | inhibition, % at 20 µM | AID 1217;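 active = primary screen inhibition at 20 µM above a set limit, cut at about 50% in these data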;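 also: plate controls were DMSO with full reaction for no effect and wells lacking NADH for full effect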
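System: Bacterial diaphorase enzyme (C. kluyveri) | Incubation: 16-min room-temperature incubation before reading | Benchmarks: No-NADH positive control and DMSO neutral control | Measured by: Resorufin fluorescence 544/590 nm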
PfG6PD confirm – confirmation of Plasmodium falciparum G6PD inhibitors. recombinant PfGluPho, NADPH-diaphorase-resazurin fluorescence. 34% of 2,400 active. shares compounds with PfG6PD inh. inhibition, % at 20 µM;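 active = inhibition of at least 50% at 20 µM in any single replicate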;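 also: 0% = DMSO with substrate and 100% = DMSO lacking glucose-6-phosphate substrate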
Diaphorase 10uM – inhibits diaphorase or oxidizes, flagging false PfG6PD hits | shares compounds with PfG6PD inh | diaphorase-coupled resazurin reduction, fluorescence, NADPH 10 uM | inhibition, % at 20 µM | 39% of 820 active;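 active = average inhibition reaching 50% or more with the compound at 20 µM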;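 also: resorufin red fluorescence formed as diaphorase reduces resazurin using NADPH; 0% = DMSO with enzyme and 100% = DMSO without enzyme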
Diaphorase 30uM – diaphorase inhibition or oxidation at 30 uM NADPH. shares compounds with PfG6PD inh. Diaphorase/resazurin coupled assay, resorufin fluorescence. inhibition, % at 20 µM. 29% of 820 active;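 active = inhibition averaging 50% or more, tested at 20 µM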;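 also: 0% = DMSO with enzyme and 100% = DMSO wells lacking diaphorase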
* = called active by the depositor.

How did CCc1cc(-c2n[nH]c(C)c2-c2nc(C)cs2)c(O)cc1OC do in these assays?
PfG6PD inh: 69*; G6PDH counter: 14; HKDC1 inhibitor: -4; TbHK1 inh: -5; Diaphorase inh: 25; PfG6PD confirm: 41

What do the screens show for `O=C(COc1cccc2ccccc12)Nc1cc(Cl)ccc1C(=O)O`?
PfG6PD inh: 105*; HKDC1 inhibitor: 19; PfG6PD confirm: 69*; Diaphorase 10uM: 60*; Diaphorase 30uM: 59*

How did Cc1ccc(C2NC(=O)NC3=C2CCc2ccccc23)cc1 (stereo not drawn) do in these assays?
PfG6PD inh: 10; G6PDH counter: 3; HKDC1 inhibitor: 8; TbHK1 inh: -4; Diaphorase inh: 32

How did COc1ccccc1-c1nc(C(=O)NCC2CCCO2)cc2c1[nH]c1ccccc12 (stereo not drawn) do in these assays?
PfG6PD inh: 64*; HKDC1 inhibitor: 0; PfG6PD confirm: 17

What do the screens show for `COCCNC(=S)Nc1cc2oc3ccccc3c2cc1OC`?
PfG6PD inh: 19; HKDC1 inhibitor: -3

How did O=C(c1cccc(S(=O)(=O)N2CCc3ccccc3C2)c1)N1CCN(c2ccc(O)cc2)CC1 do in these assays?
PfG6PD inh: 66*; G6PDH counter: -8; HKDC1 inhibitor: 11; TbHK1 inh: -7; Diaphorase inh: 20; PfG6PD confirm: 26

What do the screens show for `Oc1ccc(C2C[C@H]3CC[C@@H]2C3)cc1O` (stereo partly drawn)?
PfG6PD inh: 79*; HKDC1 inhibitor: 5; PfG6PD confirm: 77*; Diaphorase 10uM: 27; Diaphorase 30uM: 23

How did COc1cc(OC)cc(C(=O)NNC(=S)NC(=O)c2cccnc2)c1 do in these assays?
PfG6PD inh: -15; HKDC1 inhibitor: -5

What do the screens show for `CCc1nnc(N/N=C/c2cc(Br)c(O)cc2O)n1N`?
PfG6PD inh: 52; HKDC1 inhibitor: 13

How did O=C(O)/C(=C/c1ccc(Cl)c([N+](=O)[O-])c1)c1ccc(S(=O)(=O)N2CCCCC2)s1 do in these assays?
PfG6PD inh: -21; HKDC1 inhibitor: 12

Results for CCOc1ccc(CNc2ccc(N3CCCC3)cc2)cc1 ?
PfG6PD inh: 95*; G6PDH counter: -20; HKDC1 inhibitor: 19; TbHK1 inh: 7; Diaphorase inh: 75*; PfG6PD confirm: 81*; Diaphorase 10uM: 27; Diaphorase 30uM: 14

Results for COc1ccc(CCC(=O)O)c(C(CC(=O)O)C(=O)O)c1OS(=O)(=O)c1ccc(C)cc1 (stereo not drawn) ?
PfG6PD inh: -2

Results for O=C(CCc1ccc(O)c(O)c1)N/N=C/c1cc2c(cc1[N+](=O)[O-])OCO2 ?
PfG6PD inh: 68*; HKDC1 inhibitor: 17; PfG6PD confirm: 65*; Diaphorase 10uM: 33; Diaphorase 30uM: 17

How did CCCOC(=O)c1c(NC(=O)C2CCCO2)sc(C(=O)OC)c1C (stereo not drawn) do in these assays?
PfG6PD inh: 59*; G6PDH counter: 7; HKDC1 inhibitor: -7; TbHK1 inh: -4; Diaphorase inh: -2; PfG6PD confirm: 21

What do the screens show for `CC1CCCC(C)N1C(=O)CN1C(=O)NC2(CCCCCC2)C1=O` (stereo not drawn)?
PfG6PD inh: 14

How did c1ccc(CSc2nc3ncncc3[nH]2)cc1 do in these assays?
PfG6PD inh: -18; HKDC1 inhibitor: -9; TbHK1 inh: 7

Results for Cc1cccc(CN2CCC(n3nccc3NC(=O)CCCc3ccccc3)CC2)c1 ?
PfG6PD inh: 3

How did CC(C)CC1C(=O)N(Cc2cn(CC3CCCCC3)nn2)CCS(=O)(=O)N1Cc1ccc(-c2ccncc2)cc1 (stereo not drawn) do in these assays?
PfG6PD inh: 3

How did CC(C)c1nc(SCC(=O)N2CCCCC2)c2c(=O)n(C)c(=O)n(C)c2n1 do in these assays?
PfG6PD inh: -12

How did CC[C@H](C)[C@H](NC(=O)[C@H](Cc1ccc(O)cc1)NC(=O)[C@@H](N)C(C)C)C(=O)N[C@@H](Cc1cnc[nH]1)C(=O)N1CCC[C@H]1C(=O)N[C@@H](Cc1ccccc1)C(=O)O do in these assays?
PfG6PD inh: -16; G6PDH counter: 14; HKDC1 inhibitor: -4; TbHK1 inh: -2; Diaphorase inh: 2

Results for Cc1cc(=O)oc(C)c1C(=O)OCC(=O)c1ccc(Cl)c(Cl)c1 ?
PfG6PD inh: 7; G6PDH counter: -5; HKDC1 inhibitor: -5; TbHK1 inh: -1; Diaphorase inh: 13

What do the screens show for `Cc1ccccc1-n1nc2c(c1NC(=O)C1CCCC1)CS(=O)(=O)C2`?
PfG6PD inh: -15; HKDC1 inhibitor: 5

What do the screens show for `CCn1c2ccccc2c2cc(/C=N/n3cn[nH]c3=S)ccc21`?
PfG6PD inh: 63*; G6PDH counter: 3; HKDC1 inhibitor: 4; TbHK1 inh: -18; Diaphorase inh: 62*; PfG6PD confirm: 52*; Diaphorase 10uM: 0; Diaphorase 30uM: 5

How did COc1ccccc1NC(=O)Cc1nc(=O)[nH]c(=O)[nH]1 do in these assays?
PfG6PD inh: 9

How did C[C@@H]1CN([C@@H](C)CO)C(=O)c2cc(NC(=O)Nc3ccccc3)ccc2O[C@@H](C)CCCCO[C@H]1CN(C)C(=O)Nc1ccc(C(F)(F)F)cc1 do in these assays?
PfG6PD inh: 16

What do the screens show for `O=CNc1ccc2c3c(cccc13)-c1ccccc1-2`?
PfG6PD inh: 104*; HKDC1 inhibitor: 26; PfG6PD confirm: 18

What do the screens show for `O=C1c2cccc3c(N4CCCCC4)ccc(c23)C(=O)N1c1ccc(O)cc1`?
PfG6PD inh: 6; G6PDH counter: 6; HKDC1 inhibitor: -5; TbHK1 inh: -1; Diaphorase inh: 15

What do the screens show for `O=[N+]([O-])c1ccc(O)c2cccnc12`?
PfG6PD inh: 8; G6PDH counter: 2; HKDC1 inhibitor: 18; TbHK1 inh: -11; Diaphorase inh: 8

How did CCCNC(=O)Cn1sc2nc(C)cc(C)c2c1=O do in these assays?
PfG6PD inh: 81*; HKDC1 inhibitor: -2; TbHK1 inh: 4; PfG6PD confirm: 68*; Diaphorase 10uM: -32; Diaphorase 30uM: -23

What do the screens show for `CCOc1cccc(-c2c(C(=O)N/N=C/c3ccc(C)s3)nnn2-c2nonc2N)c1`?
PfG6PD inh: 67*; HKDC1 inhibitor: 4; PfG6PD confirm: 40

Results for Cc1cccc(C(=O)N2CCCC(Nc3ccc(C)c(C)c3)C2)n1 (stereo not drawn) ?
PfG6PD inh: 6; HKDC1 inhibitor: 3

How did O=C1Nc2ccccc2/C1=C/c1ccc([N+](=O)[O-])cc1 do in these assays?
PfG6PD inh: 1; HKDC1 inhibitor: -7

Screening data: PubChem, several laboratories
